Active and inactive are the calls of the source. The calls are words filed in the database; no cut-off is given here.
Key:
[1] = system: MCF7; assay: Antiproliferative activity in human MCF7 cells assessed as cell viability after 48 hrs by alamarBlue assay; type: functional, cell-based; details: MCF7, 48 h
Procedure, shortened: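 Cells were seeded at 2.5×10^4 cells/mL and treated after 24 h with vehicle (0.1% v/v ethanol) or a dose range (0.1–20 μM) for 48 h at 37 °C in 5% CO2. Media-only blanks were subtracted, and viability is given as % of vehicle. Sextuplicate wells, three independent experiments.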

[2] = system: MCF-10A; assay: Cytotoxicity in human MCF10A cells at 1 uM after 24 to 48 hrs by alamarBlue assay; type: cell-based
[3] = system: MCF-10A; assay: Cytotoxicity in human MCF10A cells at 5 uM at 24 hrs by alamarBlue assay; type: cell-based
[4] = system: MCF-10A; assay: Cytotoxicity in human MCF10A cells at 5 uM at 48 hrs by alamarBlue assay; type: cell-based
[5] = system: MCF7; assay: Induction of reactive oxygen species generation in human MCF7 cells assessed as decrease in cell viability at 5 to 20 uM in presence of N-acetyl cysteine after 48 hrs by alamarBlue assay; type: functional, cell-based
Procedure, shortened: (§1)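 MCF-7 cells were seeded at 2.5×10^4 cells/mL and left to adhere. They were pre-treated 1 h with N-acetyl cysteine (1 mM) or Trolox (100 μM), then exposed to test agents for 48 h. Viability was measured by alamarBlue fluorescence as % of ethanol vehicle control. Mean of three independent experiments.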

[6] = system: MCF7; assay: Induction of reactive oxygen species generation in human MCF7 cells assessed as decrease in cell viability at 5 to 20 uM in presence of trolox after 48 hrs by alamarBlue assay; type: functional, cell-based; procedure, shortened: as §1
[7] = species on record: Homo sapiens; assay: Induction of tubulin depolymerization in human MCF7 cells at 1 uM after 4 hrs by Western blot method; type: cell-based
Procedure, shortened: (§2)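 MCF-7 (1×10^6/well) or Jurkat cells were treated for 4 h with 1–20 μM or 0.1% ethanol. Cells were lysed in microtubule-preserving buffer (0.1 M PIPES pH 6.9, 2 M glycerol, 5 mM MgCl2, 2 mM EGTA, 0.5% Triton X-100, 4 μM paclitaxel) and centrifuged at 20,000g for 45 min. Soluble (supernatant) and polymer (pellet) fractions, 30 μg protein each, were immunoblotted for α-tubulin with a GAPDH loading control. Three experiments.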

[8] = species on record: Homo sapiens; assay: Induction of tubulin depolymerization in human Jurkat cells at 1 uM after 4 hrs by Western blot method; type: cell-based; procedure, shortened: as §2
[9] = system: MCF7; assay: Induction of reactive oxygen species generation in human MCF7 cells assessed as decrease in cell viability at 10 uM in presence of N-acetyl cysteine after 48 hrs by alamarBlue assay; type: functional, cell-based; procedure, shortened: as §1

Row | IC50 [1] [µM] | SMILES | Activity [2] | Activity [3] [%] | Activity [4] [%] | Activity [7] | Activity [8] | also measured
1 | 7.5 | COc1cccc(/C=C/C(=O)N2CCC=CC2=O)c1 | Non-Toxic | > 90 | > 80 | – | – | –
2 | 3.4 | COc1cc(OC)c(OC)cc1/C=C/C(=O)N1CCC=CC1=O | Non-Toxic | > 90 | > 80 | – | – | Activity [5]: inactive; Activity [6]: inactive
3 | – | CC(=O)O[C@H]1C(=O)[C@@]2(C)[C@H]([C@H](OC(=O)c3ccccc3)[C@]3(O)C[C@H](OC(=O)[C@H](O)[C@@H](NC(=O)c4ccccc4)c4ccccc4)C(C)=C1C3(C)C)[C@]1(OC(C)=O)CO[C@@H]1C[C@@H]2O | – | – | – | inactive | inactive | –
4 | – | COC(=O)Nc1nc2cc(C(=O)c3cccs3)ccc2[nH]1 | – | – | – | Active | Active | –
5 | – | COc1cc(/C=C/C(=O)c2ccccc2)cc(OC)c1OC | – | – | – | – | – | Activity [9]: inactive

Source: ChEMBL document CHEMBL4041479, “Piperlongumine (piplartine) and analogues: Antiproliferative microtubule-destabilising agents” (Eur J Med Chem, 2017)
